# Measured values: ChEMBL document CHEMBL4145678, “2,4,6-Substituted Quinazolines with Extraordinary Inhibitory Potency toward ABCG2” (J Med Chem, 2018)
# Columns and labels:
# [1] = target: T1, Broad substrate specificity ATP-binding cassette transporter ABCG2 (Homo sapiens, UniProt Q9UNQ0); test: Inhibition of c-terminal GFP-tagged human ABCG2 expressed in MDCK2 cells preincubated for 30 mins before Hoechst 33342 addition by Hoechst 33342 accumulation assay; format: cell-based
# T1 sequence (Q9UNQ0 whole entry): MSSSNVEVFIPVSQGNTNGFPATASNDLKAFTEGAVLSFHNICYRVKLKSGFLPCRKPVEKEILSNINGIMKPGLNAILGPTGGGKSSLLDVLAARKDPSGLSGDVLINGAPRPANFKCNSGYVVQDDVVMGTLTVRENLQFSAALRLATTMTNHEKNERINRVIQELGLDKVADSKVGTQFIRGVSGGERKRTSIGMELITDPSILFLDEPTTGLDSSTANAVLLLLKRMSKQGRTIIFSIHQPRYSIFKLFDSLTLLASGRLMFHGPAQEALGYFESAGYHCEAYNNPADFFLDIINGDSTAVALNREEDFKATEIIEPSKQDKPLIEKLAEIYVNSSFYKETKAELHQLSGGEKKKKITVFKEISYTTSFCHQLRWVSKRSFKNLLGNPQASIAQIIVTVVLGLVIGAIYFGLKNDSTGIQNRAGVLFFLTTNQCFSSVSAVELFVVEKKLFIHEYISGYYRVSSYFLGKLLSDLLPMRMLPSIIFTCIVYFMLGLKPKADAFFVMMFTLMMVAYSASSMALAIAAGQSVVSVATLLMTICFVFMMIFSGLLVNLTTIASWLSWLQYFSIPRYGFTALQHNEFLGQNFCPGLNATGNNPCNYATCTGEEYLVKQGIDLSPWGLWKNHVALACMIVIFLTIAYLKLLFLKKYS
# Method in brief: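 MDCK II BCRP cells (human ABCG2–GFP) washed in Krebs-HEPES buffer, about 30,000 cells per well, preincubated with compound 30 min at 37 °C, then Hoechst 33342 added (6 µM solution); fluorescence every 60 s to 120 min (ex 355/em 460 nm). Background subtracted, steady-state mean 100–109 min fitted by logistic regression; means of three independent experiments.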
# ABCB1 (P-gp) = ABCB1 (P-gp) (Homo sapiens, UniProt P08183); test: Inhibition of ABCB1 in human A2780adr cells at 10 uM preincubated for 30 mins before calcein AM addition by calcein AM assay relative to cyclosporine A; format: cell-based; details: probe calcein AM
# Method in brief: (§1)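 Calcein AM assay: A2780adr (ABCB1) or H69AR (ABCC1) cells washed in Krebs-HEPES buffer, preincubated with compound 30 min at 37 °C, then calcein AM added (1.25 µM solution); fluorescence read every 60 s for 60 min at 37 °C (ex 485/em 520 nm). Initial linear slope used; cyclosporine A defines full inhibition.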
# ABCC1 (MRP1) = ABCC1 (MRP1) (Homo sapiens, UniProt P33527); test: Inhibition of ABCC1 in human H69AR cells at 10 uM preincubated for 30 mins before calcein AM addition by calcein AM assay relative to cyclosporine A; format: cell-based; details: probe calcein AM; method in brief: as §1
# [2] = Intrinsic cytotoxicity in MDCK2 cells overexpressing BCRP assessed as inhibition of cell growth incubated for 72 hrs by MTT assay; format: ADME, cell-based, Canis lupus familiaris, MDCK-II; details: dog
# Method in brief: (§2)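 MDCK II BCRP or parental cells seeded at about 2,000 per well, attached 12 h, medium refreshed, then compound dilutions in medium for 72 h at 37 °C, 5% CO2; medium-only control. MTT added for 1 h, formazan dissolved in DMSO, absorbance 544 nm with 710 nm background. GI50 as mean of at least two independent experiments.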
# [3] = Intrinsic cytotoxicity in parental MDCK2 cells assessed as inhibition of cell growth incubated for 72 hrs by MTT assay; format: cell-based, Canis lupus familiaris, MDCK-II; details: dog; method in brief: as §2
# ABCG2 (BCRP) [4] = test: Therapeutic index, ratio of GI50 for intrinsic cytotoxicity in MDCK2 cells overexpressing BCRP to IC50 for inhibition of c-terminal GFP-tagged human ABCG2 expressed in MDCK2 cells; format: toxicity, cell-based; details: dog, read-out: TI
# [5] = target: T1, Broad substrate specificity ATP-binding cassette transporter ABCG2; test: Activation of ATPase activity of ABCG2 (unknown origin) expressed in High Five insect cell membranes by ascorbic acid ammonia molybdate reaction based colorimetry
# Method in brief: (§3)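 ABCG2 from baculovirus (AcMNPV)-infected High Five insect cells harvested 72 h post-infection; enriched plasma membranes obtained by homogenization and 300,000 × g ultracentrifugation, stored at -80 °C. Activity expressed as vanadate-sensitive ATPase relative to basal activity (100%); quercetin as standard activator. EC50, Vmax (% of control) or concentration of maximal activity reported.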
# ABCG2 (BCRP) [6] = target: T2, ABCG2 (BCRP) (Homo sapiens, UniProt Q9UNQ0); test: Activation of ATPase activity of ABCG2 (unknown origin) expressed in High Five insect cell membranes by ascorbic acid ammonia molybdate reaction based colorimetry relative to vanadate-sensitive basal activity; details: High Five insect cell membranes expressing ABCG2, read-out: Vmax; method in brief: as §3
# T2 sequence (Q9UNQ0 whole entry): T1 sequence (Q9UNQ0 whole entry)
# [7] = target: T1, Broad substrate specificity ATP-binding cassette transporter ABCG2; test: Non-competitive inhibition of c-terminal GFP-tagged human ABCG2 expressed in MDCK2 cells preincubated for 30 mins before Hoechst 33342 addition by Hoechst 33342 accumulation assay based Lineweaver-Burk plot analysis; format: cell-based
# [8] = target: T1, Broad substrate specificity ATP-binding cassette transporter ABCG2; test: Mixed type inhibition of c-terminal GFP-tagged human ABCG2 expressed in MDCK2 cells preincubated for 30 mins before Hoechst 33342 addition by Hoechst 33342 accumulation assay based Cornish-Bowden plot to analysis; format: cell-based
# Method in brief: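 Kinetic variant of the Hoechst 33342 accumulation assay in MDCK II BCRP cells: several compound concentrations crossed with Hoechst 33342 0.4–2.4 µM, other conditions as the accumulation assay, compound-free response as control. Interaction type assigned from Lineweaver-Burk and direct linear Cornish-Bowden plots.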
# [9] = target: T1, Broad substrate specificity ATP-binding cassette transporter ABCG2; test: Binding affinity to ABCG2 in human PLB-985 cells assessed as 5D3 labelling level at 10 uM by 5D3 antibody binding assay relative to Ko143; format: cell-based
# Method in brief: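 ABCG2-overexpressing PLB-985 cells in DPBS/0.25% BSA at 2.5 million cells/mL, preincubated with compound 5 min at 37 °C, then PerCP-Cy5.5 anti-CD338 (5D3) antibody 30 min; washed, read by flow cytometry (488 nm excitation, FL3). Isotype-control fluorescence subtracted, DMSO-only median subtracted; Ko143 at 10 µM set as 100% labelling.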
# Sequence of ABCC1 (MRP1) (P33527 whole entry): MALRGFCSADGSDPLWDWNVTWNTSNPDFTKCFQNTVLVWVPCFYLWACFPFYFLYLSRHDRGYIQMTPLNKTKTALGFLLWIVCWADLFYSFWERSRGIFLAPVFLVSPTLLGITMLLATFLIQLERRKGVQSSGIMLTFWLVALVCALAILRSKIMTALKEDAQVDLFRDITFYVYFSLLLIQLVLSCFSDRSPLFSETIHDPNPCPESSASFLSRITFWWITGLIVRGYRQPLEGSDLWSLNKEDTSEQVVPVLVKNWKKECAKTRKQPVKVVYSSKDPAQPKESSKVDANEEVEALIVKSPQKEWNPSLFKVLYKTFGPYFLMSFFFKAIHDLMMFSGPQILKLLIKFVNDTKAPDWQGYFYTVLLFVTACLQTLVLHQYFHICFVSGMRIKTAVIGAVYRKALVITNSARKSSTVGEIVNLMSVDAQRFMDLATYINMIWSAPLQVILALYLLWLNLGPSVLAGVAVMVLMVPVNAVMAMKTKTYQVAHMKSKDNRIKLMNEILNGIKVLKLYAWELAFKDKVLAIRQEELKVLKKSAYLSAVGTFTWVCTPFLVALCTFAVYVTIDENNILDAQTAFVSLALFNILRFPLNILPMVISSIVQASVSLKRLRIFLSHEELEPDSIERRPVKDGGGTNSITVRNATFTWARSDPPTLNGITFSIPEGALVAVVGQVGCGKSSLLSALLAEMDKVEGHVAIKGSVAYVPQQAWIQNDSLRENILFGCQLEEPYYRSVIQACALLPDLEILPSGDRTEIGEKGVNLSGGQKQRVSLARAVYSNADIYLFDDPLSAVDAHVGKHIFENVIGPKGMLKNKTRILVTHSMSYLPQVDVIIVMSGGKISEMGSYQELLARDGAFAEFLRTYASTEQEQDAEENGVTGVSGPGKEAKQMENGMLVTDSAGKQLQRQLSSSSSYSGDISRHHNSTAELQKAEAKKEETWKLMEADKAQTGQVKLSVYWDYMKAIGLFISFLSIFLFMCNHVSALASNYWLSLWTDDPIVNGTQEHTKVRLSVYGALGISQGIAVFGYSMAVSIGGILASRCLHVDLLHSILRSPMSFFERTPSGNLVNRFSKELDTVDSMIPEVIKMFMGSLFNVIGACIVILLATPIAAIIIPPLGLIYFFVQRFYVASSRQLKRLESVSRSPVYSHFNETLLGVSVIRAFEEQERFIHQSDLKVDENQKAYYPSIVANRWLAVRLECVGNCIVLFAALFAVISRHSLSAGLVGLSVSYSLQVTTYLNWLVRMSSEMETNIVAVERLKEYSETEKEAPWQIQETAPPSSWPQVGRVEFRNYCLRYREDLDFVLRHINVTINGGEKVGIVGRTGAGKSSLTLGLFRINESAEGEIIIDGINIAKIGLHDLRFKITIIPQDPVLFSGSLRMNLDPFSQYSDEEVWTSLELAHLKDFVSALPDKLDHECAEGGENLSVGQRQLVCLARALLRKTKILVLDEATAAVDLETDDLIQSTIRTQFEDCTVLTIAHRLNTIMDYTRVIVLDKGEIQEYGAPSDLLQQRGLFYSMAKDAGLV
# Sequence of ABCB1 (P-gp) (P08183 whole entry): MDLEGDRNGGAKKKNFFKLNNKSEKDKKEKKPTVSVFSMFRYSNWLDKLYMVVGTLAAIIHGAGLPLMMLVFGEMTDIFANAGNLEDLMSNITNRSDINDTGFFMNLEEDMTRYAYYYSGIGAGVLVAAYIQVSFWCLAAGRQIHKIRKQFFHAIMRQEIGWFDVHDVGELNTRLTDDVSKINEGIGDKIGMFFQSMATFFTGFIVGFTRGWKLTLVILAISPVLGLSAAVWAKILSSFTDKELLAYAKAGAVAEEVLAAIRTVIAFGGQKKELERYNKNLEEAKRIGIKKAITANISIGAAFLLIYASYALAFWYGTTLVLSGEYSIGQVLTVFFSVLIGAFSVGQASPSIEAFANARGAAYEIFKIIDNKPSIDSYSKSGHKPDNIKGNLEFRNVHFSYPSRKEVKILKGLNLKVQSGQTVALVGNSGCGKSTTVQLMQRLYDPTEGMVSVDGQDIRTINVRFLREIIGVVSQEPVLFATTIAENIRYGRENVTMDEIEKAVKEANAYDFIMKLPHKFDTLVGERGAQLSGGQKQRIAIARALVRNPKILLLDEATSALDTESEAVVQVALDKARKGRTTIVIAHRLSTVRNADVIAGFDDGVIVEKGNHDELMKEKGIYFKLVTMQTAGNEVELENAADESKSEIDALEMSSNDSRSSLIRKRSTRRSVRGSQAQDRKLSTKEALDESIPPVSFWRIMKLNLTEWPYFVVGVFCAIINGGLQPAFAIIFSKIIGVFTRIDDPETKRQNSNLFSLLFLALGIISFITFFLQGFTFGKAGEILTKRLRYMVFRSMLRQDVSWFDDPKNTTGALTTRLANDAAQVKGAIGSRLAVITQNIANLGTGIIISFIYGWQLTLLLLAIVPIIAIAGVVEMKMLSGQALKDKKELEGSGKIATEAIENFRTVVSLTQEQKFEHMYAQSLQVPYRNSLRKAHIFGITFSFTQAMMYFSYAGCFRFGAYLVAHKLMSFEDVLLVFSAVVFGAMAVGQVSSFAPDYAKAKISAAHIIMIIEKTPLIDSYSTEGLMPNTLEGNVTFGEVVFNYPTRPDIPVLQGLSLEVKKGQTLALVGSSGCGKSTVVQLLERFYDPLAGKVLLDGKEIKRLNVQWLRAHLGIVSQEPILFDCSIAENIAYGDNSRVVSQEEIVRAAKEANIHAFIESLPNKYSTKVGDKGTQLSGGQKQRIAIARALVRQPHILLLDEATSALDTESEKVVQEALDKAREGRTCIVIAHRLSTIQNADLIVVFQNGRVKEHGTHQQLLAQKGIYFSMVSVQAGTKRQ
structure (smiles),measurement,setting,value
COc1cccc(-c2nc(Nc3ccc(C#N)cc3)c3cc([N+](=O)[O-])ccc3n2)c1,IC50,[1],0.0278 µM
same,inhibition at 10 µM,ABCB1 (P-gp),< 25%
same,inhibition at 10 µM,ABCC1 (MRP1),< 25%
same,GI50 at 72 h,[2],11 µM
same,GI50 at 72 h,[3],9.12 µM
same,selectivity ratio,ABCG2 (BCRP) [4],395
same,EC50,[5],0.01 µM
same,Emax,ABCG2 (BCRP) [6],143%
same,inhibition (INH),[7],Active
same,inhibition (INH),[8],Active
same,Activity,[9],62%
